An excerpt weighted towards active compounds, which were near 2.2% of everything screened.
PHOSPHO1 inh – PubChem AID 1565; Phosphoethanolamine/phosphocholine phosphatase (Homo sapiens), Q8TCT1; recombinant PHOSPHO1, absorbance phosphatase assay; inhibition, % at 13.3 µM; 1.1% of 290,000 active; in the data active = inhibition above about 60%
Target sequence (Q8TCT1 whole entry, looked up): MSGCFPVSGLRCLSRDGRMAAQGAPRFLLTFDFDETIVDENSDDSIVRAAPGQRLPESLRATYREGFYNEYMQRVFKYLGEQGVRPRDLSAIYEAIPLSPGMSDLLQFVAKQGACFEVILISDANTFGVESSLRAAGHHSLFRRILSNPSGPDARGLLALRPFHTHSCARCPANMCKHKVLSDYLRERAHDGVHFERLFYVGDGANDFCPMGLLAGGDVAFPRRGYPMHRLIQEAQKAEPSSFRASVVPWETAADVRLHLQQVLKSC
CR mimetic SO – reduction of superoxide in aged yeast, primary screen, HTS; S. cerevisiae aged cells, superoxide DHE fluorescence; stronger effect = lower value; superoxide response (% of plate mean), % at 10 µM; 0.18% of 330,000 active; AID 2690, 2010;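 active = superoxide response under a set limit, about three screen SD below normal, cut at about 65% in these data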;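 note: yeast aged for seven days with compound at 30 °C before DHE staining; 100% = average MFI of all compound-treated wells on the plate with controls excluded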
PvdQ inh – P. aeruginosa PvdQ acylase inhibitors, primary screen, biochemical, fluorescence, plate reader and imaging, single point; purified PvdQ acylase; 0.063% of 340,000 active; PvdQ acylase [Pseudomonas aeruginosa LESB58]; inhibition, % at 10 µM; in the data active = inhibition above about 30%, passing the limit was not always enough;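 note: 0% = vehicle neutral wells and 100% = reference inhibitor wells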
IMP-1 inh – IMP-1 metallo-beta-lactamase inhibitors, primary screen, biochemical, epi-absorbance readout, Pseudomonas aeruginosa enzyme | metallo-beta-lactamase IMP-1 (Pseudomonas aeruginosa) | inhibition, % at 5.6 µM | purified IMP-1, nitrocefin hydrolysis, epi-absorbance fluorescence | AID 1556, 2009 | 0.45% of 290,000 active;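 active = inhibition above the mean plus 3 SD of all compounds in the same screening run, cut at about 4.5% in these data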;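 note: 0% = IMP-1 with DMSO and 100% = DMSO wells lacking enzyme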
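System: purified recombinant IMP-1 beta-lactamase. Medium: Zinc- and detergent-supplemented HEPES buffer, pH 7.1. Compound: one 5.6 µM dose […]. Schedule: 15 min preincubation plus 25 min reaction at 25 °C. Technique: Epi-absorbance fluorescence, 480 nm excitation, 530 nm emission.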
VIM-2 inhibitor – VIM-2 metallo-beta-lactamase inhibitors, primary screen, biochemical, epi-absorbance readout, Pseudomonas aeruginosa enzyme | inhibition, % at 5.6 µM | AID 1527, 2009 | 0.89% of 290,000 active | purified VIM-2, nitrocefin hydrolysis, epi-absorbance fluorescence;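 active = inhibition above the mean of all tested compounds plus 3 SD, cutoff set per screening run, cut at about 7.5% in these data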;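 note: red hydrolysis product quenches plate fluorescence so inhibitors raise well fluorescence; 0% = enzyme with DMSO and 100% = DMSO without enzyme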
CR mimetic CP – superoxide lowering in aged yeast cells, confirmation, cherry picked compounds. shares compounds with CR mimetic SO. S. cerevisiae aging, superoxide DHE fluorescence; stronger effect = lower value. superoxide response (% of plate), % at 10 µM. 1% of 850 active;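 active = superoxide signal below 65% of the plate average of sample wells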;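 note: cells aged with compound for 7 days at 30 degrees C before staining; 100% equals mean DHE fluorescence of all compound wells on the plate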
DHE counter – DHE quenching or ROS scavenging interference in aged yeast, artefact control for yeast caloric restriction mimetic project, S. cerevisiae BY4741, flow cytometry. DHE fluorescence; stronger effect = lower value. shares compounds with CR mimetic SO. AID 435000, 2010. 850 tested, under 10 active. fluorescence response, % at 10 µM;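 active = fluorescence response below 15%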;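 note: percent of the mean fluorescence averaged over all compound wells on the plate; lower means stronger quenching of DHE signal or ROS scavenging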
An asterisk follows results filed as active; . = no result shown.

SMILES | PHOSPHO1 inh | CR mimetic SO | PvdQ inh | IMP-1 inh | VIM-2 inhibitor | CR mimetic CP | DHE counter
CCC(C)NS(=O)(=O)c1ccc(S(=O)(=O)N2CCCC3(CCCCC3)C2)cc1 (configuration not stated) | -16 | 104 | 9 | -3 | -1 | . | .
Cc1ccc(N2CCN(C(=O)c3cccc([N+](=O)[O-])c3)CC2)cc1Cl | 10 | 112 | -16 | -2 | -1 | 88 | 99
Cc1cc(C)nc(CCNC(=O)C2CCC(=O)N(Cc3ccccc3F)C2)n1 (configuration not stated) | 1 | 65* | -20 | -2 | 0 | 95 | 95
CC(C)(C)C(=O)NC(=S)Nc1ccccc1C(=O)NC1CCCCC1 | 15 | 101 | -9 | 1 | -2 | . | .
OCCOCCn1c2ccccc2c2ccccc21 | -8 | 80 | -3 | 4 | 0 | 95 | 92
CN1C(=O)CCC(CCC(=O)O)(c2ccccc2O)C1=O (configuration not stated) | 1 | 63* | -8 | -1 | -2 | 103 | 106
CN(CCO)S(=O)(=O)c1ccc2c(c1)C(=NN)c1cc(S(=O)(=O)N(C)CCO)ccc1-2 | . | 65* | -13 | -3 | 2 | 89 | 101
CC1C(=O)NN=C1C(=O)N/N=C\c1ccc(O)cc1O (configuration not stated) | -15 | 60* | -4 | -4 | -2 | 94 | 94
COC(CNC(=O)CN1CCN(Cc2ccccc2F)C1=O)OC | -29 | 100 | 7 | -1 | -1 | . | .
Oc1cccc(/C=N/N(Cc2ccccc2)c2ccccc2)c1 | 36 | 93 | -4 | 0 | 0 | . | .
CC(C)N(C(=O)[C@H]1CC(CC(=O)NCC23CC4CC(CC(C4)C2)C3)C(=O)N2CCc3c([nH]c4ccccc34)[C@]12C)C(C)C (some centres not stated) | . | 101 | 7 | . | . | . | .
CSc1ncc(Cl)c(C(=O)Nc2cccc(C)c2)n1 | -1 | 96 | -13 | -2 | 0 | 101 | 90
c1ccc(-c2nc(NCc3ccco3)c3oc4ccccc4c3n2)cc1 | 8 | 75 | 0 | -4 | -2 | . | .
O=C(NC1CCCCC1)C(c1ccncc1)N(C(=O)c1csnn1)c1ccccc1F (configuration not stated) | 32 | 65* | -3 | -3 | -4 | 92 | 99
O=C(Cc1ccccc1)NCc1ccncc1 | 12 | 57* | -4 | -2 | -3 | 102 | 97
Cc1nnc(SCc2ccc(Cl)c(Cl)c2)s1 | -11 | 60* | 3 | -2 | -3 | 108 | 90
CCN(CC)S(=O)(=O)N1CCC(C(=O)NC2CCCC2)CC1 | -1 | 64* | 6 | -4 | 0 | 119 | 117
Cc1cc2nc(/N=C(\N)NC(=O)C(C)C)nc(C)c2cc1C | 23 | 97 | -7 | -3 | 0 | . | .
CCCOc1ccc(C(=O)Nc2ccc(N(C)C)cc2)cc1 | 11 | 83 | 14 | -2 | -3 | . | .
COc1cc(OC)cc(C(=O)N[C@H](C(=O)OCC(=O)Nc2cccnc2Cl)C(C)C)c1 | . | 90 | 3 | . | . | . | .
O=C1C=C(NC2=CC3OC(c4ccccc4)OCC3OC2=O)CCC1 (configuration not stated) | 14 | 60* | -14 | -4 | -1 | 114 | 103
Cc1ccccc1OCc1nnc(SCc2nc3ccccc3c(=O)[nH]2)n1C | 36 | 104 | 1 | -2 | -1 | . | .
COc1ccc2c3c(cccc13)N(C)N=C2C | 26 | 59* | -8 | -3 | 2 | 74 | 95
O=C(CNCC(=O)Nc1ccc(F)c(F)c1F)Nc1ccc(F)c(F)c1F | 20 | 65* | -17 | -2 | -4 | 96 | 92
Cn1c(=S)[nH]c(=O)c2ncc(=O)[nH]c21 | 36 | 63* | -1 | -3 | -3 | 103 | 91
SMILES | PHOSPHO1 inh | CR mimetic SO | PvdQ inh | IMP-1 inh | VIM-2 inhibitor | CR mimetic CP | DHE counter
CCn1c(=O)c2c(O)cc(=O)oc2c2ccccc21 | -32 | 48* | -6 | -2 | -4 | 82 | 101
Clc1ccc2[nH]cc(-c3nnnn3-c3ccccc3)c2c1 | 41 | 106 | 18 | -2 | -2 | . | .
O=C(Nc1ccc(F)cc1F)c1cc(Cl)sc1Cl | 31 | 100 | -6 | -4 | -4 | . | .
O=C(CSc1ncc(-c2ccccc2)[nH]1)Nc1ccccc1 | 17 | 86 | -9 | -2 | -4 | . | .
COc1ccc(-c2coc3cc4oc(=O)c(CC(=O)O)c(C)c4cc23)cc1 | 40 | . | -15 | 0 | -4 | . | .
C=CCN1C(=O)/C(=C\C=C2\N(C)c3ccccc3C2(C)C)SC1=S | 0 | 57* | -7 | -1 | -2 | 99 | 112
Nn1c(SCC(=O)Nc2ccc(F)cc2F)nnc1C1CCCCC1 | 23 | 115 | -12 | -1 | -2 | 85 | 101
O=C(O)C1CCCN1S(=O)(=O)c1ccc(Cl)cc1 (configuration not stated) | 29 | 95 | 10 | -1 | -1 | 107 | 98
CC(=O)COc1nc2c(c(-c3ccco3)c1C#N)CCc1ccccc1-2 | 29 | 65* | . | -1 | 0 | 95 | 105
COc1ccc(C(=O)N2CCN(c3ccc(C)cc3)CC2)cc1OC | -15 | 91 | -8 | -3 | 2 | 111 | 106
COc1ccc(CCNc2nc(=S)[nH]c3cc(OC)c(OC)cc23)cc1OC | -13 | 63* | 1 | -2 | -1 | 99 | 97
c1ccc(-c2cccc(-c3ccccn3)n2)nc1 | 0 | 63* | -14 | -3 | -2 | 76 | 118
O=C(CN1CCN(c2ccccn2)CC1)Nc1cccc(C(F)(F)F)c1 | 6 | 105 | -1 | -2 | 0 | 98 | 90
CCOc1ccc(CC(=O)Nc2c3c(nn2C(C)(C)C)CS(=O)(=O)C3)cc1 | 21 | 107 | -14 | -2 | -2 | . | .
CC(C)(c1cc(Br)c(O)c(Br)c1)c1cc(Br)c(O)c(Br)c1 | . | 43* | -21 | . | . | 96 | 125
CCCCNC(=O)c1ccc(Cn2c(=S)[nH]c3c([nH]c4ccc(OC)cc43)c2=O)cc1 | -8 | 87 | -8 | -4 | -3 | . | .
O=C(CSc1nc2ccccc2o1)N1CCN(S(=O)(=O)c2ccc3ccccc3c2)CC1 | -14 | 64* | 13 | -3 | 0 | 111 | 117
Nc1cccc2c1C(=O)N(CC(=O)NC13CC4CC(CC(C4)C1)C3)C2=O | 42 | 114 | -20 | -3 | -6 | . | .
CCn1c(SCc2ccc(C#N)cc2)nnc1-c1cccc(Cl)c1 | 36 | 93 | 11 | -1 | -1 | . | .
COc1cc(NC(=O)NCC2CCN(Cc3ccccc3Cl)CC2)cc(OC)c1OC | 33 | 41* | -3 | 2 | 1 | 101 | 93
CSc1ccccc1C(=O)N1CCN(c2ccc(F)cc2)CC1 | 0 | 95 | 7 | -3 | -2 | 109 | 90
CC(=O)O[C@]1(C(C)=O)CC[C@H]2[C@@H]3C=CC4=CC(=O)C=C[C@]4(C)[C@H]3CC[C@@]21C | 35 | 108 | 3 | 0 | -1 | . | .
